Columns and labels:
[1] = biological target: T1, 5-hydroxytryptamine receptor 1A (Rattus norvegicus, UniProt P19327); assay: Displacement of [3H]-8-OHDPAT from 5-HT1A receptor in rat hippocampal membranes after 30 mins; type: cell membranes, Hippocampus, Membrane
T1 sequence (P19327 whole entry): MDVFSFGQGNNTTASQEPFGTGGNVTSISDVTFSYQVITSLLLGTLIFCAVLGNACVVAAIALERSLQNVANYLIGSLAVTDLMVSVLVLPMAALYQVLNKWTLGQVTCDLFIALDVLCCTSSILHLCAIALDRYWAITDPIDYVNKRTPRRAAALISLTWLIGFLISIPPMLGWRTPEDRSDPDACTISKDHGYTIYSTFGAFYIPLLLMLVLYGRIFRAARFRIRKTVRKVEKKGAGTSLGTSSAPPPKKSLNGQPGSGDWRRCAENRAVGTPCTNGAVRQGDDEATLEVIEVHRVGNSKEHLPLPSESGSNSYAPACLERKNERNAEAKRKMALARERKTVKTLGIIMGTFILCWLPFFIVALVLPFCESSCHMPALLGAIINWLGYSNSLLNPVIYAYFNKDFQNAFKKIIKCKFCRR

[2] = biological target: T2, Alpha-1D adrenergic receptor (Homo sapiens, UniProt P25100); assay: Displacement of [3H]prazosin from human alpha-1D adrenoreceptor expressed in CHO cells after 30 mins; type: cell-based
T2 sequence (P25100 whole entry): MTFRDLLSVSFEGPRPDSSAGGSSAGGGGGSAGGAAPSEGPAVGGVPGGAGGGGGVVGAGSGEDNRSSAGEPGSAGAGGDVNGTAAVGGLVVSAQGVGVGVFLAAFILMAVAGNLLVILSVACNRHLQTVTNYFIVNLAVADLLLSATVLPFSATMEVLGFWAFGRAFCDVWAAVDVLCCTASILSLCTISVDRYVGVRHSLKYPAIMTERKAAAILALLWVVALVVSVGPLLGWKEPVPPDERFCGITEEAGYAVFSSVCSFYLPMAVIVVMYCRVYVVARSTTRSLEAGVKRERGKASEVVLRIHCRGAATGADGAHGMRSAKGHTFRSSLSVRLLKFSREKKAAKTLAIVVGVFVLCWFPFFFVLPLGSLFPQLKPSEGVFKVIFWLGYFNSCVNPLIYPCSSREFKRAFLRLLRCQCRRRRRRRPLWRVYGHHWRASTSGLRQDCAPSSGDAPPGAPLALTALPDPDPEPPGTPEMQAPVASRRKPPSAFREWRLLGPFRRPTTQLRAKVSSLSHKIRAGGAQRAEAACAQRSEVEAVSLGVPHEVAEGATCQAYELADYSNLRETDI
Method in brief: (§1)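 Membranes from CHO cells expressing each α₁-AR subtype, incubated 30 min at 25 °C in 50 mM Tris HCl pH 7.7 with 10 μM pargyline and 0.1% ascorbic acid, plus 0.5 nM [³H]prazosin and varying test compound concentrations. Nonspecific binding was defined with 1 μM prazosin.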

[3] = biological target: T3, Alpha-1B adrenergic receptor (Homo sapiens, UniProt P35368); assay: Displacement of [3H]prazosin from human alpha-1B adrenoreceptor expressed in CHO cells after 30 mins; type: cell-based; method in brief: as §1
T3 sequence (P35368 whole entry): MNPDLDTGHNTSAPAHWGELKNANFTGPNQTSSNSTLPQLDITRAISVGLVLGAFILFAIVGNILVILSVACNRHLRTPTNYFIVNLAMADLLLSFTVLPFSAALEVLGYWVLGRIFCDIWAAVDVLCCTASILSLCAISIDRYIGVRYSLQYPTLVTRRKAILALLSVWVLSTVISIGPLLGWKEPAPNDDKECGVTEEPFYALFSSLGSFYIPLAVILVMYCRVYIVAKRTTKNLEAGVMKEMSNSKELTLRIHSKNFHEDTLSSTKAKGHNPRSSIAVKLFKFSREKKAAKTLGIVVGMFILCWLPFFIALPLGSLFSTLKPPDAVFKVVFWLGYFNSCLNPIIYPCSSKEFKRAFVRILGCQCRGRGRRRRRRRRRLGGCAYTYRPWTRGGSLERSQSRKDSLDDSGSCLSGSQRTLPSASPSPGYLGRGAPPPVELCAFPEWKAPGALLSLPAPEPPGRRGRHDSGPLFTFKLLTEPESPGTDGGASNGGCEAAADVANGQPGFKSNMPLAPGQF

[4] = biological target: T4, Alpha-1A adrenergic receptor (Homo sapiens, UniProt P35348); assay: Displacement of [3H]prazosin from human alpha-1A adrenoreceptor expressed in CHO cells after 30 mins; type: cell-based; method in brief: as §1
T4 sequence (P35348 whole entry): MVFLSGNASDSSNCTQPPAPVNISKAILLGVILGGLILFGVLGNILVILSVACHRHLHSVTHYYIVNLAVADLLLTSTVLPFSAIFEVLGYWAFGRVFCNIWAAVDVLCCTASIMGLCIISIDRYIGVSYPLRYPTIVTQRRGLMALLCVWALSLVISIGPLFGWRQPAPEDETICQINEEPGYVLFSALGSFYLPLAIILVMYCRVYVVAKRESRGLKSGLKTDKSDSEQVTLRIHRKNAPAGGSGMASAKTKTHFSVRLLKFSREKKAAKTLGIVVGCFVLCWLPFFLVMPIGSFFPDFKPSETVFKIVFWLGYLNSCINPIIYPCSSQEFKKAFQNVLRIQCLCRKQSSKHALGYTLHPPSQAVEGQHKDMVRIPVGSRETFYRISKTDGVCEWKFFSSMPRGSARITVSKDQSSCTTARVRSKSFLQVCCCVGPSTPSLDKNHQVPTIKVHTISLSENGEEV

Ki [1] [nM] | Ki [2] [nM] | Ki [3] [nM] | Ki [4] [nM] | Compound
162 | 18.2 | 162 | 17 | COc1ccc2c(c1OCCNC[C@@H]1COc3ccccc3O1)OCC2
11 | 18.2 | 126 | 9.12 | COc1ccc2ccoc2c1OCCNC[C@@H]1COc2ccccc2O1
219 | 83.2 | 372 | 31.6 | COc1ccc2c(c1OCCNC[C@@H]1COc3ccccc3O1)NCC2
1700 | 1350 | 1910 | 437 | COc1ccc2cc[nH]c2c1OCCNC[C@@H]1COc2ccccc2O1
